Laboratory results taken from ChEMBL document CHEMBL4138228, “Substituted carbamothioic amine-1-carbothioic thioanhydrides as novel trichomonicidal fungicides: Design, synthesis, and biology” (Eur J Med Chem, 2018).
≈ marks a conversion by molar mass, not a printed value.

Tests used:
Candida albicans [1] = experiment: Antifungal activity against Candida albicans MTCC 183 after 48 hrs by broth microdilution method; format: functional; settings: MTCC 183, 48 h
Method in brief: (§1)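 Broth microdilution per NCCLS guidelines in MOPS-buffered RPMI 1640; starting inoculum 1-5 x 10^3 CFU/mL; plates incubated at 35 °C; MIC recorded after 48 h; fluconazole as reference; experiments repeated three times.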

Plasmodium falciparum [2] = experiment: Antimalarial activity against chloroquine-resistant Plasmodium falciparum K1 infecetd in RBC after 72 hrs by SYBR Green dye-based fluorescence assay; format: functional, organism-based; settings: K1, Erythrocyte
Cryptococcus neoformans = experiment: Antifungal activity against Cryptococcus neoformans after 48 hrs by broth microdilution method; format: functional; method in brief: as §1
Trichomonas vaginalis [3] = experiment: Potency index, ratio of metronidazole MIC to test compound MIC for metronidazole-resistant Trichomonas vaginalis CDC085 ATCC 50143; format: functional
Trichomonas vaginalis [4] = experiment: Antitrichomonas activity against metronidazole-susceptible Trichomonas vaginalis assessed as decrease in cell viability after 48 hrs by trypan blue exclusion method; format: functional
Candida albicans [5] = experiment: Antifungal activity against Candida albicans ATCC 66027 after 48 hrs by broth microdilution method; format: functional; settings: ATCC 66027, 48 h; method in brief: as §1
[6] = Selectivity index, ratio of IC50 for human HeLa cells to MIC for metronidazole-susceptible Trichomonas vaginalis; format: toxicity; settings: read-out: Selectivity Index
Sporothrix schenckii = experiment: Antifungal activity against Sporothrix schenckii after 48 hrs by broth microdilution method; format: functional; method in brief: as §1
Candida albicans [7] = experiment: Antifungal activity against Candida albicans ATCC 14053 after 48 hrs by broth microdilution method; format: functional; settings: ATCC 14053, 48 h; method in brief: as §1
Nakaseomyces glabratus = experiment: Antifungal activity against Candida glabrata ATCC 2001 after 48 hrs by broth microdilution method; format: functional; settings: ATCC 2001, 48 h; method in brief: as §1
Trichomonas vaginalis [8] = experiment: Antitrichomonas activity against metronidazole-resistant Trichomonas vaginalis CDC085 ATCC 50143 assessed as decrease in cell viability after 48 hrs by trypan blue exclusion method; format: functional; settings: CDC085 ATCC 50143, 48 h
Candida parapsilosis = experiment: Antifungal activity against Candida parapsilosis ATCC 22019 after 48 hrs by broth microdilution method; format: functional; settings: Lodderomyces parapsilosis, ATCC 22019, 48 h; method in brief: as §1
HeLa = experiment: Cytotoxicity against human HeLa cells after 24 hrs by MTT assay; format: cell-based
[9] = tested on: Trichophyton mentagrophytes; experiment: Antifungal activity against Trichophyton mentagrophytes after 48 hrs by broth microdilution method; format: functional; method in brief: as §1
Candida albicans [10] = experiment: Antifungal activity against Candida albicans patient isolate after 48 hrs by broth microdilution method; format: functional; method in brief: as §1
Trichomonas vaginalis [11] = experiment: Potency index, ratio of metronidazole MIC to test compound MIC for metronidazole-susceptible Trichomonas vaginalis; format: functional
[12] = Selectivity index, ratio of IC50 for human HeLa cells to MIC for metronidazole-resistant Trichomonas vaginalis CDC085 ATCC 50143; format: toxicity; settings: read-out: Selectivity Index
Plasmodium falciparum [13] = experiment: Antimalarial activity against chloroquine-sensitive Plasmodium falciparum 3D7 infecetd in RBC after 72 hrs by SYBR Green dye-based fluorescence assay; format: functional, organism-based; settings: 3D7, Erythrocyte
Candida albicans [14] = experiment: Antifungal activity against Candida albicans ATCC 10231 after 48 hrs by broth microdilution method; format: functional; settings: ATCC 10231, 48 h; method in brief: as §1
Trichomonas vaginalis [15] = experiment: Antitrichomonas activity against metronidazole-susceptible Trichomonas vaginalis infected in mouse assessed as growth of abscess at 50 mg/kg, po administered for 7 days measured on day 7 post last dose (reference value: 96.5 mm'2); format: functional

| Compound | MIC (Candida albicans [1]) | IC50 (Plasmodium falciparum [2]) | MIC (Cryptococcus neoformans) | Ratio (Trichomonas vaginalis [3]) | MIC (Trichomonas vaginalis [4]) | MIC (Candida albicans [5]) | selectivity ratio [6] | MIC (Sporothrix schenckii) | MIC (Candida albicans [7]) | MIC (Nakaseomyces glabratus) | MIC (Trichomonas vaginalis [8]) | MIC (Candida parapsilosis) | IC50 (HeLa) | MIC [9] | MIC (Candida albicans [10]) | Ratio (Trichomonas vaginalis [11]) | selectivity ratio [12] | IC50 (Plasmodium falciparum [13]) | MIC (Candida albicans [14]) | Activity (Trichomonas vaginalis [15]) |
| --- | --- | --- | --- | --- | --- | --- | --- | --- | --- | --- | --- | --- | --- | --- | --- | --- | --- | --- | --- | --- |
| CN(C)C(=S)SC(=S)N1CCN(C(=O)OC(C)(C)C)CC1 | 143 µM (≈ 49.9 µg/mL) | 1.74 µM | 143 µM (≈ 49.9 µg/mL) | 1.3 - 9.5 | 17.9 µM (≈ 6.24 µg/mL) | 71.4 µM (≈ 25 µg/mL) | 73 | 143 µM (≈ 49.9 µg/mL) | 143 µM (≈ 49.9 µg/mL) | 143 µM (≈ 49.9 µg/mL) | 71.4 µM (≈ 25 µg/mL) | 143 µM (≈ 49.9 µg/mL) | 1310 µM | 143 µM (≈ 49.9 µg/mL) | 143 µM (≈ 49.9 µg/mL) | 1 - 3.8 | 18 | 0.78 µM | 143 µM (≈ 49.9 µg/mL) |  |
| Cc1ncc([N+](=O)[O-])n1CCO [METRONIDAZOLE] |  |  |  |  | 18.2 µM (≈ 3.12 µg/mL) |  | > 277 |  |  |  | 365 µM (≈ 62.6 µg/mL) |  | > 5000 µM |  |  |  | > 13 |  |  | 2.35 mm2 |
| CN(C)C(=S)SC(=S)N1CCN(C(=O)c2ccco2)CC1 | 72.9 µM (≈ 25 µg/mL) | 1.76 µM | 146 µM (≈ 50.1 µg/mL) | 1.3 - 9.5 | 18.2 µM (≈ 6.26 µg/mL) | 72.9 µM (≈ 25 µg/mL) | 130 | 72.9 µM (≈ 25 µg/mL) | 146 µM (≈ 50.1 µg/mL) | 146 µM (≈ 50.1 µg/mL) | 146 µM (≈ 50.1 µg/mL) | 146 µM (≈ 50.1 µg/mL) | 2380 µM | 72.9 µM (≈ 25 µg/mL) | 146 µM (≈ 50.1 µg/mL) | 1 - 3.8 | 16 | 0.79 µM | 146 µM (≈ 50.1 µg/mL) |  |
| CN(C)C(=S)SC(=S)N1CCN(c2cccc(Cl)c2)CC1 | 69.3 µM (≈ 25 µg/mL) |  | 139 µM (≈ 49.9 µg/mL) | 1.3 - 9.5 | 139 µM (≈ 50 µg/mL) | > 139 µM | 36 | 34.7 µM (≈ 12.5 µg/mL) | > 139 µM | > 139 µM | 278 µM (≈ 100 µg/mL) | 8.66 µM (≈ 3.12 µg/mL) | > 5000 µM | 34.7 µM (≈ 12.5 µg/mL) | 34.7 µM (≈ 12.5 µg/mL) |  | 18 |  | > 139 µM |  |
| CC1CCCN(C(=S)SC(=S)N(C)C)C1 (stereo not given) | 47.7 µM (≈ 12.5 µg/mL) |  | 47.7 µM (≈ 12.5 µg/mL) | 1.5 - 3.8 | 47.7 µM (≈ 12.5 µg/mL) | 47.7 µM (≈ 12.5 µg/mL) | 60 | 23.9 µM (≈ 6.26 µg/mL) | 95.4 µM (≈ 25 µg/mL) | 95.4 µM (≈ 25 µg/mL) | 95.4 µM (≈ 25 µg/mL) | 23.9 µM (≈ 6.26 µg/mL) | 2900 µM | 23.9 µM (≈ 6.26 µg/mL) | 23.9 µM (≈ 6.26 µg/mL) |  | 30 |  | 95.4 µM (≈ 25 µg/mL) |  |
| CCN(C)C(=S)SC(=S)N(C)C | 56.3 µM (≈ 12.5 µg/mL) |  | 225 µM (≈ 50.1 µg/mL) | 1.5 - 3.8 | 113 µM (≈ 25 µg/mL) | 28.1 µM (≈ 6.26 µg/mL) | 18 | 56.3 µM (≈ 12.5 µg/mL) | 113 µM (≈ 25 µg/mL) | 113 µM (≈ 25 µg/mL) | 225 µM (≈ 50.1 µg/mL) | 113 µM (≈ 25 µg/mL) | 2070 µM | 56.3 µM (≈ 12.5 µg/mL) | 113 µM (≈ 25 µg/mL) |  | 9 |  | 113 µM (≈ 25 µg/mL) |  |
| CCOC(=O)N1CCN(C(=S)SC(=S)N(C)C)CC1 | 156 µM (≈ 50.1 µg/mL) |  | 156 µM (≈ 50.1 µg/mL) | 1.3 - 9.5 | 77.9 µM (≈ 25 µg/mL) | 38.9 µM (≈ 12.5 µg/mL) | 6 | 77.9 µM (≈ 25 µg/mL) | 156 µM (≈ 50.1 µg/mL) | 156 µM (≈ 50.1 µg/mL) | 156 µM (≈ 50.1 µg/mL) | 156 µM (≈ 50.1 µg/mL) | 530 µM | 77.9 µM (≈ 25 µg/mL) | 156 µM (≈ 50.1 µg/mL) |  | 3 |  | > 156 µM |  |
| CCSC(=S)N1CCN(C(=S)SC(=S)N(C)C)CC1 | 70.5 µM (≈ 24.9 µg/mL) |  | 141 µM (≈ 49.9 µg/mL) | 1.3 - 11.2 | 141 µM (≈ 49.9 µg/mL) | 70.5 µM (≈ 24.9 µg/mL) | 31 | 35.2 µM (≈ 12.5 µg/mL) | 141 µM (≈ 49.9 µg/mL) | > 141 µM | 282 µM (≈ 99.9 µg/mL) | 8.81 µM (≈ 3.12 µg/mL) | 4480 µM | 35.2 µM (≈ 12.5 µg/mL) | 17.6 µM (≈ 6.23 µg/mL) |  | 15 |  | 141 µM (≈ 49.9 µg/mL) |  |
| CN(C)C(=S)SC(=S)N1CCN(C(=O)NC2CCCCC2)CC1 | > 133 µM |  | > 133 µM | 1.3 - 11.2 | 133 µM (≈ 49.9 µg/mL) | > 133 µM | > 37 | 133 µM (≈ 49.9 µg/mL) | > 133 µM | > 133 µM | 267 µM (≈ 99.9 µg/mL) | 133 µM (≈ 49.9 µg/mL) | > 5000 µM | 133 µM (≈ 49.9 µg/mL) | > 133 µM |  | > 18 |  | > 133 µM |  |
| CN(C)C(=S)SC(=S)N1CCN(C(=S)Nc2ccccc2)CC1 | > 130 µM | 1.66 µM | > 130 µM | 11.4 | 8.1 µM (≈ 3.12 µg/mL) | > 130 µM | > 617 | 130 µM (≈ 50 µg/mL) | > 130 µM | > 130 µM | 32.5 µM (≈ 12.5 µg/mL) | > 130 µM | > 5000 µM | 130 µM (≈ 50 µg/mL) | > 130 µM | 2.2 | > 154 | 0.72 µM | > 130 µM |  |
| CN(C)C(=S)SC(=S)N1CCN(c2cccc(Cl)c2Cl)CC1 | 63.5 µM (≈ 25 µg/mL) |  | 127 µM (≈ 50.1 µg/mL) | 1.3 - 9.5 | 63.5 µM (≈ 25 µg/mL) | > 127 µM | 25 | 15.9 µM (≈ 6.26 µg/mL) | > 127 µM | > 127 µM | 127 µM (≈ 50.1 µg/mL) | 31.7 µM (≈ 12.5 µg/mL) | 1590 µM | 15.9 µM (≈ 6.26 µg/mL) | 31.7 µM (≈ 12.5 µg/mL) |  | 12 |  | > 127 µM |  |
